Measurements: ChEMBL document CHEMBL1138564, “Microwave-induced synthesis and anti-microbial activities of 7,10,11,12-tetrahydrobenzo[c]acridin-8(9H)-one derivatives” (2009)
≈ marks a conversion by molar mass, not a printed value. Calls of active or inactive are those of the source. The calls are words filed in the database; no cut-off is given here.

What was measured:
[1] = system: Rhodococcus corynebacterioides; test: Antimicrobial activity against Corynebacterium rubrum NCIM 2252 at 1000 ug/disk after 24 hrs by disk diffusion method; type: functional; settings: Rhodococcoides corynebacterioides, NCIM 2252, 24 h; read-out: DIZ
Procedure, shortened: (§1)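 Disc diffusion on Mueller–Hinton agar. 100 µl of bacterial suspension at 10⁸ CFU/ml is spread on the plate. Discs carry test compounds at two loadings, dissolved in DMSO; DMSO alone serves as negative control. Ofloxacin disc is the positive reference. Plates are incubated at 37 °C for 24 h, and the inhibition zone diameter is measured.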

[2] = system: Salmonella typhimurium; test: Antimicrobial activity against Salmonella Typhimurium NCIM 2501 at 1000 ug/disk after 24 hrs by disk diffusion method; type: functional, Salmonella enterica subsp. enterica serovar Typhimurium; settings: Salmonella enterica, NCIM 2501, 24 h; read-out: DIZ
Procedure, shortened: (§2)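 Disc diffusion. 100 µl of bacterial suspension at 10⁸ CFU/ml was spread on Mueller–Hinton agar. Discs loaded with test compound dissolved in DMSO were placed on the lawn, with a DMSO-only disc as negative control. Plates were incubated at 37 °C for 24 h, and the inhibition zone diameter was measured.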

[3] = system: Aliivibrio fischeri; test: Antimicrobial activity against Vibrio fischeri NCIM 2154 at 500 ug/disk after 24 hrs by disk diffusion method; type: functional; settings: NCIM 2154, 24 h, read-out: DIZ; procedure, shortened: as §2
[4] = system: Escherichia coli; test: Antimicrobial activity against Escherichia coli NCIM 2065 after 24 hrs by serial dilution method; type: functional; settings: NCIM 2065, 24 h
Procedure, shortened: (§3)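 Broth dilution MIC in nutrient broth, run only for organisms found sensitive in disc diffusion. Compounds are two-fold serially diluted in 1 ml sterile broth per tube, spanning 3.9 to 1000. Inoculated tubes are incubated at 37 °C for 24 h.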

[5] = system: Lipomyces lipofer; test: Antimicrobial activity against Lipomyces lipofer NCIM 3252 at 500 ug/disk after 72 hrs by disk diffusion method; type: functional; settings: NCIM 3252, 72 h, read-out: DIZ
Procedure, shortened: (§4)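 Disc diffusion on Sabouraud's dextrose agar. 100 µl of fungal suspension at 10⁶ CFU/ml is spread on the plate. Discs carry test compounds at two loadings in DMSO; DMSO alone is the negative control. Clotrimazole disc is the positive reference. Plates are incubated at 27 °C for 72 h, and the zone of inhibition diameter is measured.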

[6] = system: Bacillus subtilis; test: Antimicrobial activity against Bacillus subtilis NCIM 2063 after 24 hrs by serial dilution method; type: functional; settings: NCIM 2063, 24 h; procedure, shortened: as §3
[7] = system: Penicillium chrysogenum; test: Antimicrobial activity against Penicillium chrysogenum NCIM 707 at 500 ug/disk after 72 hrs by disk diffusion method; type: functional; settings: NCIM 707, 72 h, read-out: DIZ; procedure, shortened: as §4
[8] = system: Lipomyces lipofer; test: Antimicrobial activity against Lipomyces lipofer NCIM 3252 at 1000 ug/disk after 72 hrs by disk diffusion method; type: functional; settings: NCIM 3252, 72 h, read-out: DIZ; procedure, shortened: as §4
[9] = system: Trichoderma viride; test: Antimicrobial activity against Trichoderma viride NCIM 1195 at 500 ug/disk after 72 hrs by disk diffusion method; type: functional; settings: NCIM 1195, 72 h, read-out: DIZ
Procedure, shortened: (§5)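 Fungal disc diffusion. 100 µl of suspension at 10⁶ CFU/ml was spread on Sabouraud's dextrose agar. Discs carrying test compound in DMSO were applied, with a DMSO-only disc as negative control. Plates were incubated at 27 °C for 72 h, and the zone of inhibition diameter was measured.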

[10] = system: Escherichia coli; test: Antimicrobial activity against Escherichia coli NCIM 2065 at 1000 ug/disk after 24 hrs by disk diffusion method; type: functional; settings: NCIM 2065, 24 h, read-out: DIZ; procedure, shortened: as §1
[11] = system: Aspergillus flavus; test: Antimicrobial activity against Aspergillus flavus NCIM 902 at 500 ug/disk after 72 hrs by disk diffusion method; type: functional; settings: NCIM 902, 72 h, read-out: DIZ; procedure, shortened: as §4
[12] = system: Salmonella typhimurium; test: Antimicrobial activity against Salmonella Typhimurium NCIM 2501 at 500 ug/disk after 24 hrs by disk diffusion method; type: functional, Salmonella enterica subsp. enterica serovar Typhimurium; settings: Salmonella enterica, NCIM 2501, 24 h; read-out: DIZ; procedure, shortened: as §2
[13] = system: Pseudomonas aeruginosa; test: Antimicrobial activity against Pseudomonas aeruginosa NCIM 2200 at 1000 ug/disk after 24 hrs by disk diffusion method; type: functional; settings: NCIM 2200, 24 h, read-out: DIZ; procedure, shortened: as §1
[14] = system: Bacillus cereus; test: Antimicrobial activity against Bacillus cereus NCIM 2155 at 500 ug/disk after 24 hrs by disk diffusion method; type: functional; procedure, shortened: as §1
[15] = system: Bacillus subtilis; test: Antimicrobial activity against Bacillus subtilis NCIM 2063 at 500 ug/disk after 24 hrs by disk diffusion method; type: functional; settings: NCIM 2063, 24 h, read-out: DIZ; procedure, shortened: as §1
[16] = system: Klebsiella aerogenes; test: Antimicrobial activity against Klebsiella aerogenes NCIM 2239 at 500 ug/disk after 24 hrs by disk diffusion method; type: functional; settings: NCIM 2239, 24 h, read-out: DIZ; procedure, shortened: as §1
[17] = system: Rhodotorula mucilaginosa; test: Antimicrobial activity against Rhodotorula rubra NCIM 3174 at 500 ug/disk after 72 hrs by disk diffusion method; type: functional; settings: NCIM 3174, 72 h, read-out: DIZ; procedure, shortened: as §5
[18] = system: Klebsiella aerogenes; test: Antimicrobial activity against Klebsiella aerogenes NCIM 2239 at 1000 ug/disk after 24 hrs by disk diffusion method; type: functional; settings: NCIM 2239, 24 h, read-out: DIZ; procedure, shortened: as §1
[19] = system: Proteus vulgaris; test: Antimicrobial activity against Proteus vulgaris NCIM 2027 at 1000 ug/disk after 24 hrs by disk diffusion method; type: functional; settings: NCIM 2027, 24 h, read-out: DIZ; procedure, shortened: as §1
[20] = system: Aliivibrio fischeri; test: Antimicrobial activity against Vibrio fischeri NCIM 2154 at 1000 ug/disk after 24 hrs by disk diffusion method; type: functional; settings: NCIM 2154, 24 h, read-out: DIZ; procedure, shortened: as §2
[21] = system: Aspergillus parasiticus; test: Antimicrobial activity against Aspergillus parasiticus NCIM 904 at 500 ug/disk after 72 hrs by disk diffusion method; type: functional; settings: NCIM 904, 72 h, read-out: DIZ; procedure, shortened: as §4
[22] = system: Rhodotorula mucilaginosa; test: Antimicrobial activity against Rhodotorula rubra NCIM 3174 after 72 hrs by serial dilution method; type: functional; settings: NCIM 3174, 72 h
Procedure, shortened: (§6)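 MIC by broth dilution in Sabouraud's dextrose broth, run only on fungi found sensitive in the disc assay. Twofold serial dilutions were made in 1 ml broth per tube, covering 3.9 to 1000. Inoculated tubes were incubated at 27 °C for 72 h.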

[23] = system: Staphylococcus; test: Antimicrobial activity against Staphylococcus albus NCIM 2178 at 500 ug/disk after 24 hrs by disk diffusion method; type: functional; settings: NCIM 2178, 24 h, read-out: DIZ; procedure, shortened: as §2
[24] = system: Rhodotorula mucilaginosa; test: Antimicrobial activity against Rhodotorula rubra NCIM 3174 at 1000 ug/disk after 72 hrs by disk diffusion method; type: functional; settings: NCIM 3174, 72 h, read-out: DIZ; procedure, shortened: as §5
[25] = system: Aspergillus flavus; test: Antimicrobial activity against Aspergillus flavus NCIM 902 at 1000 ug/disk after 72 hrs by disk diffusion method; type: functional; settings: NCIM 902, 72 h, read-out: DIZ; procedure, shortened: as §4
[26] = system: Bacillus cereus; test: Antimicrobial activity against Bacillus cereus NCIM 2155 at 1000 ug/disk after 24 hrs by disk diffusion method; type: functional; procedure, shortened: as §1
[27] = system: Aliivibrio fischeri; test: Antimicrobial activity against Vibrio fischeri NCIM 2154 after 24 hrs by serial dilution method; type: functional; settings: NCIM 2154, 24 h
[28] = system: Rhodococcus corynebacterioides; test: Antimicrobial activity against Corynebacterium rubrum NCIM 2252 at 500 ug/disk after 24 hrs by disk diffusion method; type: functional; settings: Rhodococcoides corynebacterioides, NCIM 2252, 24 h; read-out: DIZ; procedure, shortened: as §1
[29] = system: Aspergillus parasiticus; test: Antimicrobial activity against Aspergillus parasiticus NCIM 904 at 1000 ug/disk after 72 hrs by disk diffusion method; type: functional; settings: NCIM 904, 72 h, read-out: DIZ; procedure, shortened: as §4
[30] = system: Proteus vulgaris; test: Antimicrobial activity against Proteus vulgaris NCIM 2027 at 500 ug/disk after 24 hrs by disk diffusion method; type: functional; settings: NCIM 2027, 24 h, read-out: DIZ; procedure, shortened: as §1
[31] = system: Trichoderma viride; test: Antimicrobial activity against Trichoderma viride NCIM 1195 after 72 hrs by serial dilution method; type: functional; settings: NCIM 1195, 72 h; procedure, shortened: as §6
[32] = system: Aspergillus fumigatus; test: Antimicrobial activity against Aspergillus fumigatus NCIM 902 at 1000 ug/disk after 72 hrs by disk diffusion method; type: functional; procedure, shortened: as §4
[33] = system: Staphylococcus; test: Antimicrobial activity against Staphylococcus albus NCIM 2178 at 1000 ug/disk after 24 hrs by disk diffusion method; type: functional; settings: NCIM 2178, 24 h, read-out: DIZ; procedure, shortened: as §2
[34] = system: Escherichia coli; test: Antimicrobial activity against Escherichia coli NCIM 2065 at 500 ug/disk after 24 hrs by disk diffusion method; type: functional; settings: NCIM 2065, 24 h, read-out: DIZ; procedure, shortened: as §1

O=C1CCCC2=C1C(c1ccc(O)cc1)c1ccc3ccccc3c1N2 (centres undefined)
zone of inhibition at 1000 µg/disc [1]: 9 mm | zone of inhibition at 1000 µg/disc [2]: 9 mm | zone of inhibition at 500 µg/disc [3]: 7 mm | MIC [4]: 125 µg/mL (≈ 366 µM) | zone of inhibition at 500 µg/disc [5]: 10 mm | MIC [6]: 31.2 µg/mL (≈ 91.4 µM) | zone of inhibition at 500 µg/disc [7]: 9 mm | zone of inhibition at 1000 µg/disc [8]: 11 mm | zone of inhibition at 500 µg/disc [9]: 10 mm | zone of inhibition at 1000 µg/disc [10]: 9 mm | zone of inhibition at 500 µg/disc [11]: 7 mm | zone of inhibition at 500 µg/disc [12]: 7 mm | zone of inhibition at 1000 µg/disc [13]: 9 mm | diameter of the inhibition zone (DIZ) [14]: inactive | zone of inhibition at 500 µg/disc [15]: 9 mm | zone of inhibition at 500 µg/disc [16]: 7 mm | zone of inhibition at 500 µg/disc [17]: 12 mm | zone of inhibition at 1000 µg/disc [18]: 10 mm | zone of inhibition at 1000 µg/disc [19]: 9 mm | zone of inhibition at 1000 µg/disc [20]: 9 mm | zone of inhibition at 500 µg/disc [21]: 12 mm | MIC [22]: 7.8 µg/mL (≈ 22.8 µM) | zone of inhibition at 500 µg/disc [23]: 8 mm | zone of inhibition at 1000 µg/disc [24]: 14 mm | zone of inhibition at 1000 µg/disc [25]: 8 mm | diameter of the inhibition zone (DIZ) [26]: inactive | MIC [27]: 125 µg/mL (≈ 366 µM) | zone of inhibition at 500 µg/disc [28]: 7 mm | zone of inhibition at 1000 µg/disc [29]: 13 mm | zone of inhibition at 500 µg/disc [30]: 7 mm | MIC [31]: 31.2 µg/mL (≈ 91.4 µM) | diameter of the inhibition zone (DIZ) [32]: inactive | zone of inhibition at 1000 µg/disc [33]: 10 mm | zone of inhibition at 500 µg/disc [34]: 7 mm
